ChEMBL document CHEMBL3875171, “[1,2]Oxazolo[5,4-e]isoindoles as promising tubulin polymerization inhibitors” (Eur J Med Chem, 2016)
The source made the active and inactive calls. No cut-off for these calls is given here.

Columns and labels:
[1] = Cytotoxicity against human JR8 cells assessed as growth inhibition after 72 hrs by MTS assay; format: functional, cell-based; settings: JR8, 72 h
Summary of the method: (§1)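 Log-phase cells seeded at 4500 cells/50 µL and grown 24 h, then exposed 72 h to 0.01-100 µM compound; vehicle controls 0.01% DMSO. MTS read-out at 490 nm, expressed as % of DMSO-treated cells. Eight replicates per condition, at least three independent repeats; IC50 read graphically from dose-response curves.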

[2] = Cytotoxicity against human MP8 cells assessed as growth inhibition after 72 hrs by MTS assay; format: functional, cell-based; settings: MP8, 72 h; summary of the method: as §1
[3] = Cytotoxicity against human PC3 cells assessed as growth inhibition after 72 hrs by MTS assay; format: functional, cell-based; settings: PC-3, 72 h; summary of the method: as §1
[4] = Cytotoxicity against human MCF10A cells assessed as growth inhibition after 72 hrs by MTS assay; format: toxicity, cell-based, MCF-10A; summary of the method: as §1
[5] = Cytotoxicity against human MDA-MB-231 cells assessed as growth inhibition after 72 hrs by MTS assay; format: functional, cell-based; settings: MDA-MB-231, 72 h; summary of the method: as §1
[6] = Cytotoxicity against human STO cells assessed as growth inhibition after 72 hrs by MTS assay; format: functional, cell-based; summary of the method: as §1
[7] = Cytotoxicity against human WI38 cells assessed as growth inhibition after 72 hrs by MTS assay; format: toxicity, cell-based, WI-38; summary of the method: as §1
[8] = Cytotoxicity against human MCF7 cells assessed as growth inhibition after 72 hrs by MTS assay; format: functional, cell-based; settings: MCF7, 72 h; summary of the method: as §1
[9] = Cytotoxicity against human DU145 cells assessed as growth inhibition after 72 hrs by MTS assay; format: functional, cell-based; settings: DU-145, 72 h; summary of the method: as §1
[10] = Cytotoxicity against human M14 cells assessed as growth inhibition after 72 hrs by MTS assay; format: functional, cell-based; settings: M14, 72 h; summary of the method: as §1
[11] = Cell cycle arrest in human STO cells assessed as mitotic cells at antiproliferative IC50 after 72 hrs by fluorescence microscopic analysis relative to control; format: functional
[12] = Cell cycle arrest in human MP8 cells assessed as mitotic cells at antiproliferative IC50 after 72 hrs by fluorescence microscopic analysis relative to control; format: functional
MP8 [13] = experiment: Cell cycle arrest in human MP8 cells assessed as accumulation at G2/M phase at antiproliferative IC50 after 48 to 72 hrs by propidium iodide staining based flow cytometry; format: functional
Summary of the method: (§2)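 STO or MP8 cells exposed 48 and 72 h to compound at IC50 or IC80 (72-h MTS values), controls 1% DMSO. Adherent plus floating cells fixed in 70% ethanol, stained 30 min at 4°C with propidium iodide 50 µg/mL, RNase, 0.05% NP-40 in PBS. ≥30000 events per flow cytometry sample; Modfit model for G1/S/G2/M percentages; mean of three independent experiments.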

STO [14] = experiment: Cell cycle arrest in human STO cells assessed as accumulation at G2/M phase at antiproliferative IC50 after 48 to 72 hrs by propidium iodide staining based flow cytometry; format: functional; summary of the method: as §2
[15] = Oral bioavailability in rat; format: ADME, organism-based; settings: in vivo
[16] = Toxicity in mouse implanted with mouse M5076 cells; format: organism-based
[17] = Displacement of [3H]colchicine from tubulin (unknown origin); design: species or system Homo sapiens
[18] = Oral bioavailability in monkey; format: ADME, organism-based, Macaca mulatta; settings: rhesus monkey, in vivo
[19] = Antitumor activity against mouse M5076 cells implanted in mouse assessed as increase in mouse life span at 100 mg/kg/day relative to control; format: functional
[20] = Oral bioavailability in mouse; format: ADME, organism-based; settings: in vivo
[21] = Antitumor activity against mouse M5076 cells implanted in mouse assessed as delay in time to develop 1 g tumor volume at 100 mg/kg/day; format: functional
[22] = Oral bioavailability in dog; format: ADME, organism-based, Canis lupus familiaris; settings: in vivo
STO [23] = experiment: Inhibition of alpha-tubulin polymerization in human STO cells assessed as increase in ratio of soluble to polymerized tubulin fraction at antiproliferative IC50 after 24 hrs by western blot analysis; format: cell-based
STO [24] = experiment: Cell cycle arrest in human STO cells assessed as reduction G1 phase at antiproliferative IC50 after 48 to 72 hrs by propidium iodide staining based flow cytometry; format: functional; summary of the method: as §2
MP8 [25] = experiment: Inhibition of alpha-tubulin polymerization in human MP8 cells assessed as increase in ratio of soluble to polymerized tubulin fraction at antiproliferative IC50 after 24 hrs by western blot analysis; format: cell-based
[26] = Antitumor activity against human STO cells xenografted in nude mouse assessed as tumor growth inhibition at 5 mg/kg, ip administered once per seven days for 4 weeks starting from day 10 post cell inoculum; format: functional; settings: read-out: TGI
Summary of the method: (§3)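 Female nude mice, 6-8 weeks old; 10^7 exponentially growing STO cells injected s.c. into right flank; eight mice per group. Compound in 10% DMSO/90% saline, 5 mg/kg i.p. q7dx4 from day 10 after inoculum. Tumor diameters measured weekly by caliper, TV = d2×D/2; TVI% = 100 − (mean TV treated/mean TV control × 100). Toxicity scored as body weight loss and lethality.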

Mus musculus = experiment: Toxicity in nude mouse xenografted with human STO cells assessed as body weight loss at 5 mg/kg, ip administered once per seven days for 4 weeks starting from day 10 post cell inoculum; format: organism-based; settings: in vivo, 672 h; summary of the method: as §3
MP8 [27] = experiment: Cell cycle arrest in human MP8 cells assessed as reduction G1 phase at antiproliferative IC80 after 48 to 72 hrs by propidium iodide staining based flow cytometry; format: functional; summary of the method: as §2
STO [28] = experiment: Cell cycle arrest in human STO cells assessed as reduction G1 phase at antiproliferative IC80 after 48 to 72 hrs by propidium iodide staining based flow cytometry; format: functional; summary of the method: as §2
MP8 [29] = experiment: Cell cycle arrest in human MP8 cells assessed as reduction G1 phase at antiproliferative IC50 after 48 to 72 hrs by propidium iodide staining based flow cytometry; format: functional; summary of the method: as §2
MP8 [30] = experiment: Inhibition of alpha-tubulin polymerization in human MP8 cells assessed as increase in ratio of soluble to polymerized tubulin fraction at 13 nM after 24 hrs by western blot analysis; format: cell-based
STO [31] = experiment: Inhibition of alpha-tubulin polymerization in human STO cells assessed as increase in ratio of soluble to polymerized tubulin fraction at 2 nM after 24 hrs by western blot analysis; format: cell-based

Row | SMILES | IC50 [1] | IC50 [2] | IC50 [3] | IC50 at 72 h [4] | IC50 [5] | IC50 [6] | IC50 at 72 h [7] | IC50 [8] | IC50 [9] | IC50 [10] | further results
1 | COc1cccc(Cn2cc3c(c2)-c2oncc2CC3)c1 | 0.96 µM | 0.51 µM | 0.96 µM | > 100 µM | 0.85 µM | 0.46 µM | > 100 µM | 1.17 µM | 1.37 µM | 1.02 µM | 
2 | COc1ccc(-n2cc3c(c2)-c2oncc2CC3)cc1 | 61.6 µM | 21.2 µM | 79.9 µM |  | 57.5 µM | 25.5 µM |  | 79.6 µM | 81.1 µM | 58.5 µM | 
3 | CCOC(=O)c1c2c(c(C)n1Cc1ccccc1)-c1oncc1CC2 | > 100 µM | > 100 µM | > 100 µM |  | > 100 µM | > 100 µM |  | > 100 µM | > 100 µM | > 100 µM | 
4 | c1ccc(Cn2cc3c(c2)-c2oncc2CC3)cc1 | 5.14 µM | 0.69 µM | 13.5 µM | > 100 µM | 19.6 µM | 0.79 µM | > 100 µM | 11.3 µM | 15.2 µM | 6.88 µM | 
5 | CC(=O)O[C@H]1C(=O)[C@@]2(C)[C@H]([C@H](OC(=O)c3ccccc3)[C@]3(O)C[C@H](OC(=O)[C@H](O)[C@@H](NC(=O)c4ccccc4)c4ccccc4)C(C)=C1C3(C)C)[C@]1(OC(C)=O)CO[C@@H]1C[C@@H]2O [PACLITAXEL] |  |  |  |  |  |  |  |  |  |  | Activity [11]: 35 - 70%; Activity [12]: 35 - 70%; Activity (MP8 [13]): Active; Activity (STO [14]): Active
6 | COc1ccccc1Cn1cc2c(c1)-c1oncc1CC2 | 16.2 µM | 1.52 µM | 18.6 µM | > 100 µM | 14.4 µM | 0.79 µM | > 100 µM | 19.4 µM | 17.5 µM | 20.5 µM | 
7 | Cc1c2c(cn1C)CCc1cnoc1-2 | > 100 µM | > 100 µM | > 100 µM |  | > 100 µM | > 100 µM |  | > 100 µM | > 100 µM | > 100 µM | 
8 | Cc1ccc(Cn2cc3c(c2)-c2oncc2CC3)cc1 | > 100 µM | > 100 µM | > 100 µM |  | > 100 µM | > 100 µM |  | > 100 µM | > 100 µM | > 100 µM | 
9 | COc1ccc(Cn2cc3c(c2)-c2oncc2CC3)cc1OC | 0.85 µM | 0.51 µM | 0.79 µM | > 100 µM | 0.88 µM | 0.64 µM | > 100 µM | 1.03 µM | 0.87 µM | 0.96 µM | 
10 | c1ccc(-n2cc3c(c2)-c2oncc2CC3)cc1 | 59.6 µM | 25.3 µM | 70.5 µM |  | 68.4 µM | 29.5 µM |  | 81.2 µM | 76.4 µM | 63.4 µM | 
11 | Cc1c2c(cn1Cc1ccccc1)CCc1cnoc1-2 | > 100 µM | > 100 µM | > 100 µM |  | > 100 µM | > 100 µM |  | > 100 µM | > 100 µM | > 100 µM | 
12 | CCOC(=O)c1c2c(c(C)n1C)-c1oncc1CC2 | > 100 µM | > 100 µM | > 100 µM |  | > 100 µM | > 100 µM |  | > 100 µM | > 100 µM | > 100 µM | 
13 | COc1ccc(OC)c(Cn2cc3c(c2)-c2oncc2CC3)c1 | 19.2 µM | > 100 µM | 23.7 µM | > 100 µM | 19.6 µM | > 100 µM | > 100 µM | 15.2 µM | 19.5 µM | 16.8 µM | 
14 | COc1cc([C@H]2CN=C(c3ccc4c(ccn4C)c3)O2)cc(OC)c1OC |  |  |  |  |  |  |  |  |  |  | bioavailability [15]: 6.5 to 18.6%; MTD [16]: 100 mg/kg/day; Ki [17]: 0.65 µM; bioavailability [18]: 6.5 to 18.6%; Activity [19]: 206%; bioavailability [20]: 6.5 to 18.6%; Time [21]: 28 days; bioavailability [22]: 6.5 to 18.6%
15 | CCOC(=O)c1c2c(c(C)n1Cc1ccc(OC)cc1)-c1oncc1CC2 | > 100 µM | > 100 µM | > 100 µM |  | > 100 µM | > 100 µM |  | > 100 µM | > 100 µM | > 100 µM | 
16 | Cn1cc2c(c1)-c1oncc1CC2 | 58.4 µM | 26.7 µM | 77.1 µM |  | 55.4 µM | 28.1 µM |  | 86.6 µM | 69.3 µM | 65.8 µM | 
17 | COc1cc(Cn2cc3c(c2)-c2oncc2CC3)cc(OC)c1 | 0.23 µM | 0.07 µM | 0.27 µM | > 100 µM | 0.32 µM | 0.06 µM | > 100 µM | 0.33 µM | 0.31 µM | 0.31 µM | inhibition (STO [23]): Active; Activity [11]: 35 - 70%; Activity (STO [24]): Active; inhibition (MP8 [25]): Active; inhibition in vivo at 5 mg/kg [26]: 51%; Activity [12]: 35 - 70%; Activity (Mus musculus): Non-Toxic; Activity (MP8 [27]): Active; Activity (STO [28]): Active; Activity (MP8 [29]): Active
18 | COc1ccc(Cn2cc3c(c2)-c2oncc2CC3)cc1 | 9.15 µM | > 100 µM | 18.6 µM | > 100 µM | 15.6 µM | > 100 µM | > 100 µM | 7.89 µM | 15.2 µM | 12.5 µM | 
19 | CCC1=C[C@@H]2CN(C1)Cc1c([nH]c3ccccc13)[C@@](C(=O)OC)(c1cc3c(cc1OC)N(C)[C@H]1[C@@](O)(C(=O)OC)[C@H](OC(C)=O)[C@]4(CC)C=CCN5CC[C@]31[C@@H]54)C2 [VINORELBINE] |  |  |  |  |  |  |  |  |  |  | Activity [11]: 35 - 70%; inhibition (MP8 [30]): Active; Activity [12]: 35 - 70%; Activity (MP8 [13]): Active; Activity (STO [14]): Active; inhibition (STO [31]): Active
20 | COc1cccc(Cn2cc3c(c2)-c2oncc2CC3)c1OC | > 100 µM | > 100 µM | > 100 µM |  | > 100 µM | > 100 µM |  | > 100 µM | > 100 µM | > 100 µM | 
21 | COc1cc(Cn2cc3c(c2)-c2oncc2CC3)cc(OC)c1OC | 0.63 µM | 0.73 µM | 0.87 µM | > 100 µM | 0.75 µM | 0.62 µM | > 100 µM | 0.92 µM | 0.99 µM | 0.89 µM | 
